What was measured:
[1] = Selectivity ratio of EC50 for human recombinant S1PR3 expressed in CHO cell membranes to EC50 for human recombinant S1PR1 expressed in CHO cell membranes; format: cell-based
In short: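 Compound and membranes are pre-incubated 30 min at rt, then incubated 1 h at rt, filtered and counted. EC50 is the concentration giving 50% of S1P-defined specific binding, as the geometric mean of ≥3 independent duplicate runs. Ratio = EC50 S1PR3/EC50 S1PR1.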

[2] = target: Sphingosine 1-phosphate receptor 1 (Homo sapiens, UniProt P21453); assay: Agonist activity at human recombinant S1PR1 expressed in CHO cell membranes assessed as [35S]GTPgammaS binding preincubated for 30 mins followed by [35S]GTPgammaS addition measured after 1 hr by topcount analysis
Sphingosine 1-phosphate receptor 1, sequence (P21453 whole entry): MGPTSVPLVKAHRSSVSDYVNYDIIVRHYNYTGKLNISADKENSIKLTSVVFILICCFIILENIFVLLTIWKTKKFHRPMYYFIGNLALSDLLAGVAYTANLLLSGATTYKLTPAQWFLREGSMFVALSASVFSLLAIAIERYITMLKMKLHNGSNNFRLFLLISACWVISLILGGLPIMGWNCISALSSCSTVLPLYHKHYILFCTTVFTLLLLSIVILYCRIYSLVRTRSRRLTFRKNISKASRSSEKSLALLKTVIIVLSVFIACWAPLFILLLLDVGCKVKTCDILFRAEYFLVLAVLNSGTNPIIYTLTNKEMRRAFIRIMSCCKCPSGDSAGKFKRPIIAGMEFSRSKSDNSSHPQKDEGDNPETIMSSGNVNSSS

[3] = target: Sphingosine 1-phosphate receptor 3 (Homo sapiens, UniProt Q99500); assay: Agonist activity at human recombinant S1PR3 expressed in CHO cell membranes assessed as [35S]GTPgammaS binding preincubated for 30 mins followed by [35S]GTPgammaS addition measured after 1 hr by topcount analysis; format: functional
Sphingosine 1-phosphate receptor 3, sequence (Q99500 whole entry): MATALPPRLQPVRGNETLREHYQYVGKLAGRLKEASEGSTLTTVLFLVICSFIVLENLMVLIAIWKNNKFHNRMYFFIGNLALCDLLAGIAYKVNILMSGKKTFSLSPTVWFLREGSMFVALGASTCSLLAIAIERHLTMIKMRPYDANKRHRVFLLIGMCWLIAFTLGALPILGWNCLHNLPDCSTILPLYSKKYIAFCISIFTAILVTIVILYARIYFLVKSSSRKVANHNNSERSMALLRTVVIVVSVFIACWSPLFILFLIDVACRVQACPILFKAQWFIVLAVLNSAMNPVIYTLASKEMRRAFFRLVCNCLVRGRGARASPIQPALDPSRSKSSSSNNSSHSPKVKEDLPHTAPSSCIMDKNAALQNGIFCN
In short: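 Membranes from CHO cells expressing recombinant human S1P1 or S1P3 were used. Buffer was 20 mM Hepes pH 7.4, 100 mM NaCl, 5 mM MgCl2, 0.1% fatty-acid-free BSA, 2.5% DMSO and 50 pM 35S-GTPgammaS. GDP was […] for S1P3. Compound was preincubated 30 min at rt, then incubated 1 h at rt with 35S-GTPgammaS. Bound label was collected by filtration and counted. Specific binding was taken against 10 uM S1P. EC50 was the 50%-of-specific-binding concentration, reported as the geometric mean of at least three independent duplicate runs.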

Structure (SMILES)	Ratio EC50 [1]	EC50 [2] [nM]	EC50 [3] [nM]
CCNCc1ccc(-c2nc(-c3cc(C)c(OC[C@@H](O)CNC(=O)CO)c(CC)c3)no2)s1	> 34	293	> 10000
CCc1cc(-c2noc(-c3cc(C)cc(CNCC(C)C)c3)n2)cc(C)c1OC[C@@H](O)CNC(=O)CO	140	15	2100
CCCCN(C)Cc1sc(-c2nc(-c3cc(C)c(OC[C@@H](O)CNC(=O)CO)c(CC)c3)no2)cc1C	171	0.7	120
CCc1cc(-c2noc(-c3ccc(CNC)cc3)n2)cc(C)c1OC[C@@H](O)CNC(=O)CO	> 4.8	2090	> 10000
CCc1cc(-c2noc(-c3cc(C)c(CN(C)CCO)s3)n2)cc(C)c1OC[C@@H](O)CNC(=O)CO	607	2.8	1700
CCc1cc(-c2noc(-c3cc(C)c(CNC)s3)n2)cc(C)c1OC[C@@H](O)CNC(=O)CO	> 714	14	> 10000
CCc1cc(CN(C)CC(C)C)cc(-c2nc(-c3cc(C)c(OC[C@@H](O)CNC(=O)CO)c(CC)c3)no2)c1	7	1.1	8
CCc1cc(-c2noc(-c3cc(C)c(CNCC(C)C)s3)n2)cc(C)c1OC[C@@H](O)CNC(=O)CO	70	20	1400
CCc1cc(-c2noc(-c3ccc(C)c(CN(C)CC)c3)n2)cc(C)c1OC[C@@H](O)CNC(=O)CO	32	285	9000
CCc1cc(-c2noc(-c3ccc(C)c(CN(C)CC(C)C)c3)n2)cc(C)c1OC[C@@H](O)CNC(=O)CO	12	97	1200
CCc1cc(-c2noc(-c3ccc(C)c(CNCC(C)C)c3)n2)cc(C)c1OC[C@@H](O)CNC(=O)CO	> 4	2350	> 10000
CCc1cc(-c2noc(-c3sc(CN(C)CC(C)C)c(C)c3C)n2)cc(C)c1OC[C@@H](O)CNC(=O)CO	42	55	2300
CCCN(C)Cc1sc(-c2nc(-c3cc(C)c(OC[C@@H](O)CNC(=O)CO)c(CC)c3)no2)c(C)c1C	26	14	370
CCc1cc(-c2nc(-c3cc(C)c(CCC(=O)NCCO)c(CC)c3)no2)cnc1N(C)C(C)C		5.1	
CCc1cc(-c2noc(-c3ccc(CN(CC)CC)c(C)c3)n2)cc(C)c1OC[C@@H](O)CNC(=O)CO	56	10	560
CCc1cc(-c2noc(-c3ccc(CN(C)C)cc3)n2)cc(C)c1OC[C@@H](O)CNC(=O)CO	> 62	160	> 10000
CCc1cc(-c2noc(-c3ccc(CN(C)CC)s3)n2)cc(C)c1OC[C@@H](O)CNC(=O)CO	676	6.8	4600
CCc1cc(-c2nc(-c3cc(C)c(OC[C@@H](O)CNC(=O)CO)c(CC)c3)no2)sc1CN(C)C	150	0.3	45
CCc1cc(-c2noc(-c3ccc(CN(C)C)cc3C)n2)cc(C)c1OC[C@@H](O)CNC(=O)CO	> 43	230	> 10000
CCc1cc(-c2nnc(-c3cc(C)nc(N(CC)CC)c3)o2)cc(C)c1OC[C@@H](O)CNC(=O)CO		7.9	
CCCCN(C)Cc1cc(-c2nc(-c3cc(C)c(OC[C@@H](O)CNC(=O)CO)c(CC)c3)no2)ccc1C	9	310	2900
CCc1cc(-c2noc(-c3cc(C)c(CN(C)CCN(C)C)s3)n2)cc(C)c1OC[C@@H](O)CNC(=O)CO	> 64	155	> 10000

Structure (SMILES)	Ratio EC50 [1]	EC50 [2] [nM]	EC50 [3] [nM]
CCc1cc(-c2noc(-c3ccc(CNC)s3)n2)cc(C)c1OC[C@@H](O)CNC(=O)CO	> 53	189	> 10000
CCc1cc(-c2noc(-c3ccc(CNC(C)C)s3)n2)cc(C)c1OC[C@@H](O)CNC(=O)CO	> 49	203	> 10000
CCCN(C)Cc1cc(-c2nc(-c3cc(C)c(OC[C@@H](O)CNC(=O)CO)c(CC)c3)no2)cc(C)n1	102	8.5	870
CCCNCc1cccc(-c2nc(-c3cc(C)c(OC[C@@H](O)CNC(=O)CO)c(CC)c3)no2)c1	> 33	305	> 10000
CCCN(C)Cc1cc(-c2nc(-c3cc(C)c(OC[C@@H](O)CNC(=O)CO)c(CC)c3)no2)ccc1C	14	305	4300
CCc1cc(-c2noc(-c3ccc(CN(C)C)c(C)c3)n2)cc(C)c1OC[C@@H](O)CNC(=O)CO			3200
CCc1cc(-c2noc(-c3cc(C)nc(CN(CC)CC)c3)n2)cc(C)c1OC[C@@H](O)CO		110	
CCCCN(C)Cc1cc(-c2nc(-c3cc(C)c(OC[C@@H](O)CNC(=O)CO)c(CC)c3)no2)cc(C)n1	349	4.3	1500
CCc1cc(-c2nc(-c3cc(C)c(OC[C@@H](O)CNC(=O)CO)c(CC)c3)no2)ccc1CN(CC)CC	210	1	210
CCc1cc(-c2noc(-c3cc(C)c(CN(C)CC)s3)n2)cc(C)c1OC[C@@H](O)CNC(=O)CO	115	1.3	150
CCCN(C)Cc1cc(C)cc(-c2nc(-c3cc(C)c(OC[C@@H](O)CNC(=O)CO)c(CC)c3)no2)c1	93	4.1	380
CCc1cc(-c2noc(-c3cccc(CNC)c3)n2)cc(C)c1OC[C@@H](O)CNC(=O)CO	> 53	190	> 10000
CCc1cc(-c2noc(-c3ccc(CNCC(C)C)c(C)c3)n2)cc(C)c1OC[C@@H](O)CNC(=O)CO	> 37	270	> 10000
CCCc1cc(CN(C)CC(C)C)cc(-c2nc(-c3cc(C)c(OC[C@@H](O)CNC(=O)CO)c(CC)c3)no2)c1	< 2	2.8	3.5
CCc1cc(-c2noc(-c3cc(C)nc(CN4CCCC4)c3)n2)cc(C)c1OC[C@@H](O)CNC(=O)CO	> 105	95	> 10000
CCc1cc(-c2nc(-c3cc(C)c(OC[C@@H](O)CNC(=O)CO)c(CC)c3)no2)ccc1CN(C)CC	100	1	100
CCc1cc(-c2noc(-c3cc(C)c(CN(C)C)c(C)c3)n2)cc(C)c1OC[C@@H](O)CNC(=O)CO	> 80	69	5500
CCc1cc(-c2noc(-c3ccc(CN4CCCC4)c(C)c3)n2)cc(C)c1OC[C@@H](O)CNC(=O)CO	62	50	3100
CCc1cc(-c2noc(-c3sc(CN(C)C)c(C)c3C)n2)cc(C)c1OC[C@@H](O)CNC(=O)CO	687	6.4	4400
CCc1cc(-c2noc(-c3cc(CN(C)CC(C)C)ccc3C)n2)cc(C)c1OC[C@@H](O)CNC(=O)CO	> 20	490	> 10000
CCCCN(C)Cc1ccc(-c2nc(-c3cc(C)c(OC[C@@H](O)CNC(=O)CO)c(CC)c3)no2)cc1C	66	5.3	350
CCc1cc(-c2noc(-c3cc(C)c(C=O)s3)n2)cc(C)c1OC[C@@H](O)CNC(=O)CO		26	> 10000
